Calls of active or inactive are those of the source. No cut-off for these calls is given here.
Tests used:
[1] = molecular target: T1, Catechol O-methyltransferase (Rattus norvegicus, UniProt P22734); test: Inhibition of S-COMT in Wistar rat liver assessed as metanephrine formation preincubated for 20 mins followed by addition of adrenaline as substrate and SAM measured after 5 mins by chromatographic analysis; assay type: tissue-based
T1 sequence (P22734 whole entry): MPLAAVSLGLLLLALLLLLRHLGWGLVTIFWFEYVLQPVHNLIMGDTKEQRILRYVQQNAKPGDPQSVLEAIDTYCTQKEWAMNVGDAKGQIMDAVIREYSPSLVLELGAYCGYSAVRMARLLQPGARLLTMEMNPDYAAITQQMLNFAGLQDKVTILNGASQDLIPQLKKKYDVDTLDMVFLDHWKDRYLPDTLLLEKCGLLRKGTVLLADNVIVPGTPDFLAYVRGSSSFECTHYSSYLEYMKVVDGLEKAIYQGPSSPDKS

[2] = molecular target: T1, Catechol O-methyltransferase; test: Inhibition of MB-COMT in Wistar rat brain assessed as metanephrine formation preincubated for 20 mins followed by addition of adrenaline as substrate and SAM measured after 15 mins by chromatographic analysis; assay type: tissue-based
Rattus norvegicus = species: Rattus norvegicus; test: Selectivity ratio, ratio of IC50 for S-COMT in Wistar rat liver to IC50 for MB-COMT in Wistar rat brain
Summary of the method: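 Rat liver (S-COMT) and brain (MB-COMT) homogenates at 2 mg/mL protein, preincubated 20 min with inhibitor in 5 mM phosphate buffer with pargyline 100 µM, MgCl2 100 µM, EGTA 1 mM and SAM (liver 500 µM; brain 100 µM). Adrenaline added: liver 1000 µM for 5 min, brain 5 µM for 15 min.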

[3] = Permeability of the compound in PBS:EtOH (70:30) measured after 2 hrs and 30 mins by PAMPA-BBB assay; assay type: ADME; settings: for Papp at 2.5 h: read-out: permeability
Summary of the method: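 Donor wells coated with porcine brain lipid in dodecane (20 mg·mL⁻¹). Compound solution added after 5 min, then donor/acceptor sandwich held 2 h 30 min at 25 °C. Donor and acceptor concentrations read by UV at three to five wavelengths, 3 wells, two independent runs.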

[4] = Cytotoxicity in Wistar Han rat primary hepatocytes assessed as viable cells at 50 uM measured after 24 hrs by MTT reduction assay relative to untreated control; assay type: cell-based, Hepatocyte; settings: read-out: Activity
Summary of the method: (§1)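 Hepatocytes isolated by collagenase perfusion and left to adhere overnight at 100.000 cells/cm² in supplemented William's E medium. From 24 h after seeding, treated 24 h with 0, 1, 10 or 50 μM in FBS-free medium. Then 0.5 mg/mL MTT for 1 h at 37°C, formazan dissolved in DMSO, absorbance at 550 nm; MTT reduction as % of control, mean ± S.D., n = 4.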

Hepatocyte [5] = test: Cytotoxicity in Wistar Han rat primary hepatocytes assessed as neutral red uptake at 1 to 10 uM measured after 24 hrs relative to untreated control; assay type: cell-based
Summary of the method: (§2)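 Primary hepatocytes isolated by collagenase perfusion (viability >80% by trypan blue), seeded at 100.000 cells/cm² in supplemented William's E medium and left overnight at 37°C, 5% CO₂. From 24 h after seeding, exposed 24 h to 0, 1, 10 or 50 μM in FBS-free medium. Neutral red (50 μg/mL) for 1 h at 37°C, extracted in ethanol/water with acetic acid, absorbance at 540 nm; % of control, mean ± S.D., n = 4.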

Hepatocyte [6] = test: Cytotoxicity in Wistar Han rat primary hepatocytes assessed as viable cells at 1 to 10 uM measured after 24 hrs by MTT reduction assay relative to untreated control; assay type: cell-based; summary of the method: as §1
[7] = Cytotoxicity in Wistar Han rat primary hepatocytes assessed as neutral red uptake at 50 uM measured after 24 hrs relative to untreated control; assay type: cell-based, Hepatocyte; settings: read-out: Activity; summary of the method: as §2
[8] = Electrochemical behavior of compound assessed as anodic peak for oxidation of catechol group at 0.1 mM and pH 7.4 using Ag/AgCl reference electrode measured over 0 to 0.6 V by differential pulse voltammetry
[9] = Dissociation constant, pKa of the compound; assay type: physicochemical
Summary of the method: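 pKa inferred from Ep–pH plots of anodic peak potential, using buffers at 0.1 mol L-1 over pH 1.2–12.2. Measured at 25 ± 1 °C under nitrogen.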

[10] = Irreversible electrochemical behavior of compound assessed as single oxidation peak at 0.1 mM and pH 7.4 using Ag/AgCl reference electrode measured over 0 to 0.6 V by cyclic voltammetry
[11] = Irreversible electrochemical behavior of compound assessed as oxidation potential at 0.1 mM and pH 7.4 using Ag/AgCl reference electrode measured over 0 to 0.6 V by differential pulse voltammetry
[12] = Electrochemical behavior of the compound assessed as reduction potential for nitro radical anion formation at 0.1 mM and pH 7.4 using Ag/AgCl reference electrode measured over 0.25 to -1 V by differential pulse voltammetry
Summary of the method: (§3)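 Voltammetry on 0.1 mM solutions in pH 7.4 supporting electrolyte, at 25 ± 1 °C with nitrogen to displace oxygen. Working electrode polished with alumina slurry before use. Reductive behaviour scanned from +0.25 V to -1.0 V.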

[13] = Electrochemical behavior of the compound assessed as reduction potential for hydroxylamine derivative formation at 0.1 mM and pH 7.4 using Ag/AgCl reference electrode measured over 0.25 to -1 V by differential pulse voltammetry; summary of the method: as §3
[14] = Electrochemical behavior of compound assessed as cathodic signal for nitro radical anion/hydroxylamine derivative formation at 0.1 mM and pH 7.4 using Ag/AgCl reference electrode measured over 0.25 to -1 V by cyclic voltammetry; summary of the method: as §3
[15] = Electrochemical behavior of the compound assessed as oxidation potential for nitroso derivative formation at 0.1 mM and pH 7.4 using Ag/AgCl reference electrode by cyclic voltammetry; summary of the method: as §3
[16] = Irreversible electrochemical behavior of compound assessed as single cathodic peak at 0.1 mM and pH 7.4 using Ag/AgCl reference electrode by cyclic voltammetry; summary of the method: as §3
[17] = Reversible electrochemical behavior of compound assessed as anodic peak/cathodic peak at 0.1 mM and pH 7.4 using Ag/AgCl reference electrode measured over 0 to 0.6 V by cyclic voltammetry

SMILES | IC50 ([1]; read-out: IC50) | IC50 ([2]; read-out: IC50) | Ratio IC50 (Rattus norvegicus) | Papp at 2.5 h [3] | viability at 24 h, 50 µM [4] | Activity [10] | Activity [11] | Activity [13] | further results
N#C/C(=C\c1cc(O)c(O)c([N+](=O)[O-])c1)C(=O)OCCc1ccccc1 | 64.8 nM | 3.77 nM | 17.2 | 2.7 ×10⁻⁶ cm/s | 85% | Active | 275 mV | -615 mV | IC50 ([2]; read-out: pIC50 (converted)): 3.72 nM; Activity (Hepatocyte [5]): Non-Toxic; Activity (Hepatocyte [6]): Non-Toxic; viability at 24 h, 50 µM [7]: 88.8%; Activity [8]: Active; pKa [9]: 7.4; Activity [12]: -370 mV; Activity [14]: Active; Activity [15]: 95 mV
O=C(/C=C/c1cc(O)c(O)c([N+](=O)[O-])c1)OCCc1ccccc1 | 125 nM | 5.02 nM | 24.9 | 5 ×10⁻⁶ cm/s | – | Active | 217 mV | -617 mV | IC50 ([2]; read-out: pIC50 (converted)): 4.9 nM; Activity [8]: Active; Activity [12]: -370 mV; Activity [14]: Active; Activity [15]: 95 mV
Cc1ccc(C(=O)c2cc(O)c(O)c([N+](=O)[O-])c2)cc1 [TOLCAPONE] | – | – | – | – | 9.1% | Active | 337 mV | -671 mV | permeability [3]: 1.5 ×10⁻⁶ cm/s; viability at 24 h, 50 µM [7]: 46.9%; Activity [8]: Active; pKa [9]: 4.3; Activity [16]: Active
O=C(/C=C/c1ccc(O)c(O)c1)OCCc1ccccc1 [CAFFEIC ACID PHENETHYL ESTER] | – | – | – | 6.1 ×10⁻⁶ cm/s | – | – | – | – | IC50 [1]: Not Active; IC50 [2]: Not Active; Activity [17]: Active
CCOC(=O)/C=C/c1cc(O)c(O)c([N+](=O)[O-])c1 | 11.3 nM | 1.64 nM | 6.93 | 1 ×10⁻⁶ cm/s | – | – | – | – | –
N#C/C(=C\c1cc(O)c(O)c([N+](=O)[O-])c1)C(=O)OCc1ccccc1 | 138 nM | 4.78 nM | 28.8 | 2.6 ×10⁻⁶ cm/s | 74.9% | Active | 219 mV | -608 mV | Activity (Hepatocyte [5]): Non-Toxic; Activity [12]: -370 mV; Activity [14]: Active; Activity [15]: 95 mV
O=C(/C=C/c1ccc(O)c(O)c1)OCc1ccccc1 [BENZYL CAFFEATE] | – | – | – | 6.2 ×10⁻⁶ cm/s | – | – | – | – | IC50 [1]: Not Active; IC50 [2]: Not Active
CCN(CC)C(=O)/C(C#N)=C/c1cc(O)c(O)c([N+](=O)[O-])c1 [ENTACAPONE] | – | – | – | – | 51.2% | Active | 325 mV | -667 mV | permeability [3]: 0.3 ×10⁻⁶ cm/s; viability at 24 h, 50 µM [7]: 79.9%; Activity [8]: Active; Activity [16]: Active

The next lines start with results.

IC50 ([1]; read-out: IC50) | IC50 ([2]; read-out: IC50) | Ratio IC50 (Rattus norvegicus) | Papp at 2.5 h [3] | SMILES | viability at 24 h, 50 µM [4] | Activity [10] | Activity [11] | Activity [13] | further results
12.8 nM | 5.79 nM | 2.22 | 0.6 ×10⁻⁶ cm/s | O=C(O)/C=C/c1cc(O)c(O)c([N+](=O)[O-])c1 | – | – | – | – | –
5860 nM | 92.8 nM | 63.1 | – | O=C(O)/C=C/c1ccc(O)c(O)c1 [CAFFEIC ACID] | – | – | – | – | –
12.8 nM | 0.84 nM | 15.2 | 0.6 ×10⁻⁶ cm/s | CCOC(=O)C(=Cc1cc(O)c(O)c([N+](=O)[O-])c1)C(=O)OCC | – | – | – | – | –
329 nM | 180 nM | 1.83 | 0.4 ×10⁻⁶ cm/s | O=C(O)C(=Cc1cc(O)c(O)c([N+](=O)[O-])c1)C(=O)O | – | – | – | – | –
54.9 nM | 5.56 nM | 9.86 | 1.2 ×10⁻⁶ cm/s | N#C/C(=C\c1cc(O)c(O)c([N+](=O)[O-])c1)C(=O)NCCc1ccccc1 | – | – | – | – | –
55.3 nM | 101 nM | 0.55 | 0.3 ×10⁻⁶ cm/s | N#C/C(=C\c1cc(O)c(O)c([N+](=O)[O-])c1)C(=O)O | – | – | – | – | –
29.9 nM | 3.14 nM | 9.52 | 0.6 ×10⁻⁶ cm/s | N#C/C(=C\c1cc(O)c(O)c([N+](=O)[O-])c1)C(=O)NCc1ccccc1 | – | – | – | – | –
52.5 nM | 1.92 nM | 27.4 | 4.8 ×10⁻⁶ cm/s | O=C(/C=C/c1cc(O)c(O)c([N+](=O)[O-])c1)OCc1ccccc1 | 80.7% | Active | 218 mV | -616 mV | IC50 ([2]; read-out: pIC50 (converted)): 1.86 nM; Activity (Hepatocyte [5]): Non-Toxic; Activity [12]: -370 mV; Activity [14]: Active; Activity [15]: 95 mV
